Compounds with a hit are over-represented: about 3.9% of the library has one in this group of screens.
TAAR1 antagonist – human TAAR1 antagonists, primary screen, Fluo-8 calcium fluorescence, CHO RD-HGA16 cells | Trace amine-associated receptor 1 (Homo sapiens), Q96RJ0 | antagonist | inhibition, % at 3 µM | 360,000 compounds, 1.5% hits | AID 624466, 2012;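 active = inhibition above a per-plate cutoff, the mean inhibition of test compounds on that plate plus 3 SD, cut at about 49% in these data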;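 also: 0% = DMSO plus EC80 beta-PEA response and 100% = DMSO alone without agonist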
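System: CHO RD-HGA16 cells bearing hTAAR1. Reagent: EC80 β-phenethylamine stimulus. Schedule: seeding 17-24 h prior, 75-min 37 °C, 30-min RT dye loading. Signal: Fluo-8 intracellular calcium dye fluorescence, real-time kinetic reads. Read-out: % inhibition from peak post-agonist over basal fluorescence ratio. Benchmarks: vehicle wells and EC80 agonist wells. Replicates: n of 1.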
TMEM16A act – TMEM16A chloride channel activators or potentiators, primary screen, cell-based, HTS | Anoctamin-1 (Mus musculus), Q8BHY3 | HEK293 TMEM16A/YFP-H148Q/I152L, iodide quench fluorescence; hits give low values | B-score at 10 µM | 340,000 compounds, 0.3% hits;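 active = fluorescence-ratio B-score plate-corrected deviation score at least 3 library SD below zero, with starting fluorescence score within 5 deviations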;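 also: channel opened by trigger with iodide after compound preincubation; score built on the fluorescence ratio of max minus min over baseline; more negative score means more quench and so TMEM16A activation or potentiation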
TAAR1 ag – human TAAR1 agonists, primary screen, Fluo-8 calcium fluorescence, CHO RD-HGA16 cells; Trace amine-associated receptor 1 (Homo sapiens), Q96RJ0; vehicle wells 0%, saturating PEA agonist 100%; activation, % at 3 µM; 360,000 compounds, 0.99% hits; AID 624467, 2012;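 active = activation above the mean activation of all test compounds in the run plus 3 SD, cut at about 38% in these data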
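Test system: RD-HGA16 (CHO) cells co-expressing Gα16 and hTAAR1 / Benchmarks: DMSO vehicle as 0%, PEA at EC100 as 100% / Repeats: no replicates (n 1) / Measure: % activation from peak over basal fluorescence ratio, DMSO-to-PEA scaled / Timing: 17-24 h plating, Fluo-8 75 min 37 °C, 30 min RT / Technique: kinetic Fluo-8 calcium fluorescence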
CRFBP-R2 block – antagonists of CRF-BP/CRF-R2 complex, primary screen, cell-based, HEK293, calcium dye fluorescence, uHTS; 350,000 compounds, 0.59% hits; CRF-induced calcium fluorescence; inhibition, % at 11.8 µM; AID 588475, 2011;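 active = inhibition of the ligand-induced calcium signal above about 50% at the single tested concentration, limit read from the data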
CRFBP-R2 agonist – agonists of CRF-BP/CRF-R2 complex, primary screen, cell-based, HEK293, calcium dye fluorescence, uHTS; calcium dye fluorescence (FLIPR); percent of saturating CRF peptide response; 350,000 compounds, 0.46% hits; activation, % at 13.2 µM;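 active = activation of at least 50%, plus an integration ratio under a set limit after plate pattern correction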;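 also: plate controls were neutral control wells without compound for no effect and CRF at EC100 for full effect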
TMEM16A inh – TMEM16A chloride channel inhibitors, primary screen, cell-based, HTS | HEK293 TMEM16A/YFP iodide influx fluorescence, ionomycin | normalized B-score (activity score, 25-100; higher = stronger inhibition) at 10 µM | 310,000 compounds, 1.2% hits | AID 588511, 2011;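 active = ratio plate-corrected score three or more library SD toward inhibition, starting fluorescence score within five deviations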;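 also: score derived from kinetic fluorescence span divided by baseline fluorescence per well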
Starred values were filed as active, the others as inactive; i = inactive; · = no result shown.

SMILES	TAAR1 antagonist	TMEM16A act	TAAR1 ag	CRFBP-R2 block	CRFBP-R2 agonist	TMEM16A inh
Cc1ccc(Cc2nnc(SCC(=O)Nc3ccccc3Cl)[nH]c2=O)cc1	-9.7	i	1.0	8.6	2.0	i
CCOc1ccccc1NC(=O)C(Sc1ccccc1)c1ccccc1 (stereo not given)	56.9*	i	12.4	-9.9	4.8	100*
C=CCn1c(-c2ccc(S(=O)(=O)N3CCOCC3)cc2)csc1=Nc1ccccc1	20.3	i	8.4	-10.0	-0.7	i
COc1ccc(OCCN2CCN(C(=O)c3ccc(OC)cc3)CC2)cc1	-10.4	i	0.1	5.0	-0.4	100*
Cc1ccc(S(=O)(=O)/N=C(/Nc2ccc([N+](=O)[O-])cc2[N+](=O)[O-])c2ccccc2)cc1	-0.1	i	0.3	66.9*	0.9	·
Cc1ccc(S(=O)(=O)N2[C@@H](c3ccc(Cl)cc3)C(C(=O)O)=CC[C@H]2c2ccc(Cl)c(Cl)c2)cc1	22.3	i	3.9	13.7	-0.2	100*
NC(=O)COc1ncn(-c2ccccc2)n1	-10.1	i	1.7	57.2*	1.0	i
CC1CCCN(CC(=O)Nc2cc(S(=O)(=O)N3CCOCC3)ccc2N2CCCC2)C1 (stereo not given)	-22.1	i	1.5	-1.9	-4.4	·
Cc1cc(C)c(OCC(=O)Nc2ccc(NC(=O)c3ccco3)cc2)c([N+](=O)[O-])c1	6.5	i	3.3	-18.4	-1.5	i
COc1ccc(CCNC(=O)c2cccc(C(=O)NCCc3ccc(OC)cc3)n2)cc1	54.1*	i	6.8	26.5	-0.8	i
COc1ccccc1N1CCN(CC(=O)Nc2c(C)n[nH]c2C)CC1	-5.5	i	9.9	67.6*	-3.5	i
Cn1nc(C(=O)N2CCc3ccccc3C2)c2ccccc2c1=O	-6.9	i	6.5	17.8	-1.9	i
Cc1ccccc1OCCOc1ccccc1C=C(C#N)C#N	·	·	·	·	·	i
Cc1ccc(NC(=O)CSc2nnc(-c3ccco3)n2N)cc1F	-32.8	i	40.8*	-4.6	0.7	i
CC(C)Oc1ccc(F)cc1-c1cc(C(=O)NCc2ccc(C(F)(F)F)cc2)[nH]n1	54.0*	·	2.4	·	·	·
Cc1nc2ccc(NC(=O)c3ccccc3)cc2c(=O)n1Cc1ccc(F)cc1	5.3	·	1.8	-3.8	-2.2	·
Cc1cccc(NC(=O)c2cccc(NS(=O)(=O)c3ccc(Cl)cc3)c2)c1	·	i	·	13.5	-0.4	100*
O=C(Cn1nc(-c2ccc3c(c2)OCCO3)ccc1=O)Nc1cccc(NC(=O)c2ccccn2)c1	·	·	·	·	·	i
Cc1ccc(C(=O)O)cc1NC(=S)NC(=O)c1ccc(COc2ccccc2)cc1	-9.4	i	-1.4	32.4	1.9	25*
CN1CCC(OC(=O)c2ccc(Br)cc2)CC1	-2.0	i	15.4	7.1	-0.6	i
CCn1c(SCC(=O)NC2CC2)nnc1-c1csc(C)c1	-8.7	i	-0.2	-7.3	2.9	i
COCCCn1c(C)cc(C(=O)CN2c3cccc4cccc(c34)S2(=O)=O)c1C	19.1	i	22.8	-12.5	0.6	·
O=S(=O)(NC1CCc2ccccc21)c1ccccc1 (stereo not given)	-11.6	·	0.3	-6.5	-2.8	·
CC(C)NC(=O)Nc1ccc2c(c1)C(=O)N([C@H](C)CO)C[C@H](C)[C@@H](CN(C)Cc1ccc(C(F)(F)F)cc1)OCCCC[C@H](C)O2	5.5	·	-1.0	-0.8	0.9	·
O=C(O)c1ccc(NC(=S)NC(=O)c2ccc(-c3ccccc3)cc2)cc1	9.4	i	5.0	78.2*	-1.0	i
O=C(Nc1ccc(S(=O)(=O)N2CCOCC2)cc1)c1cc(-c2ccccc2O)n[nH]1	54.1*	i	18.5	-6.7	2.0	i
Nc1ccc2c(c1)Oc1ccccc1C=C2	5.4	-5.29*	3.5	-12.5	3.4	i

Bioassay records from PubChem.
